Only some compounds are listed: those with a hit (about 1.5% of all), similar ones and a draw of the others.
APJ agonist: agonists of human apelin receptor APJ, primary screen, CHO-K1 cells, PathHunter beta-arrestin, luminescence | P35414 | 0% DMSO wells, 100% apelin | activation, % at 20 µM | hit rate 0.11% among 330,000 | AID 2520, 2010;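 active means activation more than six SD over the plate average, tested at 20 µM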
Target sequence (P35414 whole entry, looked up): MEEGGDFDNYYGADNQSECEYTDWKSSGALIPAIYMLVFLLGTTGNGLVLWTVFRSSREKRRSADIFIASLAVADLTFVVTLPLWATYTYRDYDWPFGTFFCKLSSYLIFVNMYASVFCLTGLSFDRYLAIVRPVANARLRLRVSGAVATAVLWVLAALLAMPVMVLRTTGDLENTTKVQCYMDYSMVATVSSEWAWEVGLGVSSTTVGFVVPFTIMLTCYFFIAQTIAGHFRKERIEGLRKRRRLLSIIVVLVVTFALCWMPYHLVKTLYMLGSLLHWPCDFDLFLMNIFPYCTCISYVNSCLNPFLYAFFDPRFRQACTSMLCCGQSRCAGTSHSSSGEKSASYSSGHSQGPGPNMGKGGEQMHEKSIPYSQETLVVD
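Incubation: overnight seeding, 90 min compound at 25 °C, 1 h detection; test system: PathHunter CHO-K1 APJ (AGTRL-1) beta-arrestin reporter cells; amount: 1000 cells/well; doses: one dose, 20 µM compound, 1% DMSO; measured by: beta-gal luminescence; measure: agonist-driven arrestin binding to APJ; benchmarks: negative DMSO alone, positive Apelin-13 at 10 nM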
CCR6 antag: CCR6 receptor antagonists, primary screen, cell-based, CHO-K1, luminescence, beta-arrestin, uHTS. C-C chemokine receptor type 6 (Homo sapiens), P51684. CHO-K1 CCR6 PathHunter beta-arrestin, CCL20-stimulated. inhibition, % at 20 µM. hit rate 0.49% among 340,000. AID 493098, 2011;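 active means compounds whose inhibition of the agonist-driven luminescence signal at 20 µM reaches about 50%, limit read from the data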;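 further: cells stimulated with CCL20 at 14 nM final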
APJ antag: antagonists of human apelin receptor APJ, primary screen, CHO-K1 cells, beta-arrestin complementation, luminescence. inhibition, % at 20 µM. hit rate 0.32% among 330,000. P35414. AID 2521, 2010;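 active means inhibition above about 40% at 20 µM, limit read from the data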;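 further: cells challenged with 10 nM apelin-13 agonist together with compound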
EBI2 block: EBI2 receptor antagonists, beta-arrestin recruitment, primary screen, cell-based, luminescence, 7a,25-OHC stimulation, uHTS | inhibition, % at 5 µM | hit rate 0.81% among 360,000 | G-protein coupled receptor 183 (Homo sapiens), P32249 | AID 651636, 2012 | 7a,25-OHC stimulated; in the data active means inhibition above about 38%;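 further: enzyme fragment complementation signal reports receptor beta-arrestin coupling in cells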
CXCR6 inh: CXCR6 receptor inhibitors, primary screen, cell-based, beta-arrestin, luminescence, CHO-K1 PathHunter, 1536-well | inhibition, % at 20 µM | AID 602244, 2012 | C-X-C chemokine receptor type 6 (Homo sapiens), O00574 | hit rate 0.36% among 360,000; in the data active means inhibition above about 34%, passing the limit was not always enough;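 further: antagonist mode with CXCL16 agonist at 10 nM final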
Target sequence (O00574 whole entry, looked up): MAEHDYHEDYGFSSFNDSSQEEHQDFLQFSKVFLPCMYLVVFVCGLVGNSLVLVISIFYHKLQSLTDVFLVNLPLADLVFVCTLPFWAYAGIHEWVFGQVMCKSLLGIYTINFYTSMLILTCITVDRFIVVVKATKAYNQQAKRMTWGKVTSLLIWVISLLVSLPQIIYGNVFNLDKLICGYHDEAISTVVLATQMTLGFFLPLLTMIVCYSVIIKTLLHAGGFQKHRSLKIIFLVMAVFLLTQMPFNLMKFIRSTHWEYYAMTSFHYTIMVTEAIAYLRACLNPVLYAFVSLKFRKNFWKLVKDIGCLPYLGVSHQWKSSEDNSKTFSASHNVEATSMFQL
Each line names hits and unclear results; the compound was inactive in the other large screens.

COc1cc(/C=C2/C(=O)NN(c3cccc(F)c3)C2=O)ccc1OC(=O)c1ccco1	CXCR6 inh 40
O=C(Cn1nnc(-c2ccccc2)c1COc1ccc2ccccc2c1)NCC1CC1	none (no result: APJ agonist, CCR6 antag, APJ antag)
CC1CCCN(C2=NC(=O)/C(=C/c3cn(-c4ccccc4)nc3-c3cccc(S(=O)(=O)N(C)C)c3)S2)C1 (stereo not given)	EBI2 block 68
O=c1[nH]c(-c2ccccn2)nc2sc(-c3ccccc3)cc12	EBI2 block 86.6 (no result: APJ agonist, APJ antag)
CCOc1cc(C=C(C(=O)OC)C(=O)OC)ccc1OCc1ccc([N+](=O)[O-])cc1	EBI2 block 59
O=C(O)c1ccccc1NS(=O)(=O)c1cccc(-n2sc3ccccc3c2=O)c1	EBI2 block 96
Cc1[nH]c2ccccc2c1/C=N/Nc1ccc([N+](=O)[O-])cc1	CCR6 antag 64.7, EBI2 block 41.8 (no result: APJ agonist, APJ antag)
CN1C2C=C(N(CCc3c[nH]c4ccccc34)C(=O)c3ccc(Cl)cc3)CC1CC2 (stereo not given)	EBI2 block 61
O=C(N/N=C/c1ccc(O)c(O)c1)c1cccc(S(=O)(=O)N2CCCCC2)c1	none
COc1ccc(/C=C/C(=O)NCC(=O)N/N=C/c2cccnc2)cc1	none
Cc1cc(N/N=C/c2ccc(O)cc2)c2cccc(C)c2n1	none
O=C(NC1CCCCC1)C(c1ccc(-c2ccccc2)cc1)n1c(=O)c(-c2ccco2)nc2ccccc21 (stereo not given)	none (no result: APJ agonist, CCR6 antag, APJ antag, CXCR6 inh)
COc1ccc2c(c1)C(CC(C)=O)N(c1ccc(-c3cccs3)cc1)C(c1ccsc1)=C2 (stereo not given)	none (no result: APJ agonist, CCR6 antag, APJ antag)
Fc1ccc(COc2ccc(Br)cc2CNCc2ccncc2)cc1	none
COc1ccc(OC)c(COC(=O)c2cccc(S(=O)(=O)N3CCCCC3)c2)c1	none
COCCc1ccc(OC2(C)CCN(Cc3ccc(OC)c4ccccc34)C2)cc1 (stereo not given)	none (no result: APJ agonist, CCR6 antag, APJ antag)
CCOC(=O)/C=C/C(=O)Nc1cccc([N+](=O)[O-])c1	CXCR6 inh 85 (no result: CCR6 antag)
CCOC(=O)N1CCN(C(=O)C2CCN(C(=O)c3ccccc3C)CC2)CC1	CXCR6 inh 108.9 (no result: APJ agonist, CCR6 antag, APJ antag)
C[C@@H]1ON(C)[C@H]2C[C@H]3c4[nH]c5ccc(-c6ccc7c(c6)OCO7)cc5c4CCN3C[C@@H]12	none (no result: APJ agonist, CCR6 antag, APJ antag)
O=c1oc2ccccc2c(Cl)c1CN1CCCCC1	CCR6 antag 92, APJ antag 87, CXCR6 inh 96
Cc1cc(N2CCOCC2)ccc1/C=C\[N+](=O)[O-]	CCR6 antag 56
CCOC(=O)c1ccc(N=c2sc(C(=O)OC)cc(=O)n2C2CC2)cc1	none
Cc1[nH]c2ccccc2c1/C=N/Nc1ccc([N+](=O)[O-])cc1S(=O)(=O)Nc1ccc(Cl)cc1	CCR6 antag 57, CXCR6 inh 42
Nc1c(Cl)ncnc1N/N=C/c1cccnc1	none
COc1ccccc1/C=C/c1ccc2cccc(O)c2n1	CCR6 antag 63
O=S(=O)(O)c1cccc2c(N=Nc3ccc(O)c4ncccc34)cccc12	CXCR6 inh 37 (no result: APJ agonist, CCR6 antag, APJ antag)
Cc1c(C#N)c(O)n(C)c(=O)c1N=Nc1ccc(S(N)(=O)=O)cc1	CCR6 antag 52 (no result: APJ agonist, APJ antag)
CC12CCC3C(CCC4CC(O)CCC43C)C1CC(=O)C2 (stereo not given)	none (no result: APJ agonist, CCR6 antag, APJ antag)
CCS(=O)(=O)c1ncc(Cl)c(C(=O)Nc2ccc(C)cc2)n1	EBI2 block 53
Cc1ccccc1C(=O)N1CCC(C(=O)N2CCN(c3ncccn3)CC2)CC1	none
C/C(=N\Nc1ccc(Cl)c(C(=O)O)c1)c1ccccn1	none
CCCCCCCCSC1=CC(=O)C(OC)=C(OC)C1=O	CXCR6 inh 39 (no result: APJ agonist, CCR6 antag, APJ antag)
O=[N+]([O-])c1ccc(N=Cc2sc3ccccc3c2O)cc1	CCR6 antag 52
COc1ccc(CN2CCC[C@]3(N[C@H](c4ccccc4)[C@@H]4C(=O)N(Cc5ccccc5)C(=O)[C@@H]43)C2=O)cc1	none (no result: APJ agonist, CCR6 antag, APJ antag)
CC(C)SC1=NC(C)(C)C=C(/C=C/c2c(Cl)cccc2Cl)N1	CCR6 antag 52
CCCCNC(=O)C(NC(=O)c1cccs1)C(=O)c1ccccc1 (stereo not given)	none (no result: APJ agonist, CCR6 antag, APJ antag, CXCR6 inh)
O=C(CCCC(=O)OCC(=O)c1ccc(F)cc1)Nc1cc(C(F)(F)F)ccc1Cl	none
CCn1c(SCC(=O)NC2CCCCC2)nnc1-c1cccs1	none
CCCC(=O)N1CCC(Cc2ccccc2)CC1	none
C/C(=N\Nc1ncc(Cl)cc1Cl)c1ccccn1	EBI2 block 56, CXCR6 inh 50 (no result: APJ agonist, APJ antag)
OC(COc1ccc2cc(Br)ccc2c1)CN1CCCC1 (stereo not given)	none
CCN1/C(=C2\C(=O)N(c3ccccc3)N=C2C)C=Cc2cc(C)ccc21	none
CC(=O)Nc1ccc(NC(=O)c2nc(S(=O)(=O)Cc3cccc(C)c3)ncc2Cl)cc1	CCR6 antag 58.1, CXCR6 inh 46.6
Cc1cccc(NS(=O)(=O)c2ccc(NC(=O)CN(c3cc([N+](=O)[O-])ccc3C)S(C)(=O)=O)cc2)c1	EBI2 block 86
COc1cc(N(C)C)ccc1C=c1c2ccccc2n2c1cc(-c1ccccc1)[n+]2C	CCR6 antag 65, CXCR6 inh 60 (no result: APJ agonist, APJ antag)
CC1=C(C(=O)N(C(C)C)C(C)C)CC(CC(=O)NC(c2ccccc2)c2ccccc2)C(=O)N1Cc1ccc(C(C)(C)C)cc1 (stereo not given)	none (no result: APJ agonist, CCR6 antag, APJ antag)
CC(C)NC(=O)C1(C)CCN1C(=O)c1ccccc1 (stereo not given)	none (no result: APJ agonist, CCR6 antag, APJ antag)
CN(C)c1ccc(C=c2c3ccccc3n3c2cc(-c2ccc(Cl)cc2)[n+]3C)cc1	none (no result: APJ agonist, APJ antag)
CC(C)NC(=O)C1(C)CN(S(C)(=O)=O)CC(=O)N1C1CCCCCC1 (stereo not given)	none (no result: APJ agonist, CCR6 antag, APJ antag, CXCR6 inh)
CCOC(=O)C1CCCN(C(=O)c2sc(-c3ccccc3)nc2C)CC1 (stereo not given)	none (no result: APJ agonist, CCR6 antag, APJ antag)
Cc1ccc(N/C(N)=N/c2nc(C)cc(N3CCCCC3)n2)c(C)c1	APJ agonist 28
COc1ccc(C(=O)C(C)OC(=O)c2cccc(S(=O)(=O)Nc3cc(Cl)c(OC)cc3OC)c2)cc1 (stereo not given)	EBI2 block 37
O=C1C(Nc2ccccc2)=C(NS(=O)(=O)c2ccccc2)C(=O)c2ccccc21	CCR6 antag 50
Cc1ccc(C(=C2C3C=CC2C2C(=O)NC(=O)C32)c2ccc(C)cc2)cc1 (stereo not given)	CCR6 antag 54
